Reference: ChEMBL document CHEMBL1126273, “Design and synthesis of some substrate analogue inhibitors of phospholipase A2 and investigations by NMR and molecular modeling into the binding interactions in the enzyme-inhibitor complex” (J Med Chem, 1992)

How the values were obtained:
[1] = target: T1, Phospholipase A2, major isoenzyme (Sus scrofa, UniProt P00592); assay: In vitro inhibition of porcine pancreatic phospholipase A2 evaluated by monomeric substrate assay
In short: (§1)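 The monomeric thioester substrate was used at 5.44 mM, below its CMC of 14 mM. The assay also held 0.2 mM DTNB, 0.25 mM CaCl2 and 0.5 μg/mL porcine pancreatic PLA2 in 10 mM sodium phosphate pH 7.5. Inhibitor or methanol made up 2.5% of the volume. Rates were followed over 16 h at about 22 °C. Inhibition was calculated against solvent controls after subtracting nonenzymic hydrolysis.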

[2] = target: T1, Phospholipase A2, major isoenzyme; assay: In vitro inhibition of porcine pancreatic phospholipase A2 evaluated by Deoxycholate-phospholipid mixed micelle assay; not active at the highest concentration tested
In short: (§2)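 Porcine pancreatic PLA2 at 0.074 μg/mL, with 2 mM CaCl2, 2.4 mM sodium deoxycholate and 100 μM 1-stearoyl-2-arachidonoyl-L-phosphatidylcholine traced with 22 000 dpm 1-stearoyl-2-[14C]arachidonoyl-PC, in 50 mM Tris-HCl pH 8.2. Inhibitor was added in methanol at 1% of assay volume. After 8 min at 37 °C, released [14C]arachidonic acid was extracted and counted by scintillation, under hopping-kinetics conditions.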

[3] = target: T1, Phospholipase A2, major isoenzyme; assay: In vitro inhibition of porcine pancreatic phospholipase A2 evaluated by Deoxycholate-phospholipid mixed micelle assay; in short: as §2
[4] = target: T1, Phospholipase A2, major isoenzyme; assay: In vitro inhibition of porcine pancreatic phospholipase A2 evaluated by monomeric substrate assay; not active at the highest concentration tested; in short: as §1
[5] = target: Phospholipase A2, major isoenzyme (Sus scrofa) (UniProt P00592); assay: In vitro inhibition of porcine pancreatic phospholipase A2 by Deoxycholate-phospholipid mixed micelle assay at 30 uM
Sequence of Phospholipase A2, major isoenzyme (Sus scrofa) (P00592 23-146 limits assumed): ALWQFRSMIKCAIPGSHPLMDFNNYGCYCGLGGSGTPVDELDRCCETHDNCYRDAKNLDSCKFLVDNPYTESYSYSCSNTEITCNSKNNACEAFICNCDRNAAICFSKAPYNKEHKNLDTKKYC

T1 sequence (P00592 whole entry): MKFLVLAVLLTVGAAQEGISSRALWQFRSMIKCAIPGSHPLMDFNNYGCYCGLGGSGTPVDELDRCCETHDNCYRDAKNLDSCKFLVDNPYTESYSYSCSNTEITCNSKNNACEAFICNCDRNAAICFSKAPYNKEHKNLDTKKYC

IC50 [1]	IC50 [2]	IC50 [3]	Compound	further results
160 µM	Not Active	–	CC(C)C[C@H](COP(=O)([O-])OCC[N+](C)(C)C)NC(=O)Cc1ccc2ccccc2c1	–
1.4 µM	–	189 µM	CCCCCCCCCCCCCCCC(=O)N[C@H](C)COP(=O)([O-])OCC[N+](C)(C)C	–
–	–	15 µM	CCCCCCCCCCCCCCCCCCOC[C@H](COP(=O)([O-])OCC[N+](C)(C)C)NC(=O)CCCCCCCCCCCCCCC	–
0.23 µM	–	30 µM	CCCCCCCCCCCCCCCC(=O)N[C@@H](COP(=O)([O-])OCC[N+](C)(C)C)CC(C)C	–
4.5 µM	Not Active	–	CCCCCCCCCCCCCCCC(=O)N[C@H](COP(=O)([O-])OCC[N+](C)(C)C)CC(C)C	–
–	–	–	CCCCCC/C=C/CC(=O)N[C@H](COP(=O)([O-])OCC[N+](C)(C)C)CC(C)C	IC50 [4]: Not Active
–	Not Active	–	C[N+](C)(C)CCOP(=O)([O-])OCCNC(=O)c1ccc2ccccc2c1	–
0.03 µM	–	3.5 µM	CCCCCCCCCCCCCCCC(=O)OCC(COP(=O)(O)OCCO)NC(=O)CCCCCCCCCCCCC (stereo unspecified)	–
5 µM	–	–	CCCCCCCCCCCCCCCC(=O)N[C@@H](COP(=O)(O)O)Cc1ccccc1	inhibition [5]: 42%
4 µM	–	300 µM	CCCCCCCCCCCCCCCC(=O)NCCOP(=O)([O-])OCC[N+](C)(C)C	–
0.03 µM	–	2.6 µM	CCCCCCCCCCCCCCCC(=O)N[C@@H](COP(=O)(O)OCCO)CC(C)C	–
> 1000 µM	Not Active	–	C[N+](C)(C)CCOP(=O)([O-])OCCNC(=O)Cc1ccc2ccccc2c1	–
–	Not Active	–	CCCCCCCCCCCC(=O)NCCOP(=O)([O-])OCC[N+](C)(C)C	IC50 [4]: Not Active
6 µM	–	–	CCCCCC/C=C/CC(=O)N[C@@H](COP(=O)([O-])OCC[N+](C)(C)C)CC(C)C	–
10 µM	–	–	CCCCCCCCCCCCCCCC(=O)N[C@@H](COP(=O)(O)O)CC(C)C	inhibition [5]: 22%
